The nature of data set [1]: n-Octanol/water distribution coefficient, log D of the compound at pH 7.4 measured after 4 hrs by shake flask method. Type of data set: physicochemical. The gist of the method: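 Shake-flask at room temperature between n-octanol and 50 mM phosphate buffer pH 7.4, ionic strength 0.15 M KCl. Phases were pre-saturated by 4 h shaking. Compound at about 0.1 mg/ml in buffer, shaken about 20 min with n-octanol, then centrifuged at 10000 rpm for 10 min.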

Data set [2] in a line: Cytotoxicity against human THP-1 cells assessed as reduction in cell viability measured after 72 hr by MTT assay. Type of data set: toxicity, cell-based. The conditions noted are these: read-out: TC50. An outline of the steps: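 Undifferentiated THP-1 cells exposed to 0.1–100 μM compound for 72 h. Viability read by MTT reduction at 570 nm. TC50 from concentration–response; three experiments.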

Data set [3] can be described thus: Stability of the compound in PBS at 100 uM at pH 7.4 measured after 24 hrs by RP-HPLC analysis. Type of data set: physicochemical. The settings on record: buffer, pH 7.4, 24 h. An outline of the steps:
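Compound added from 10 mM DMSO stock to 50 mM PBS pH 7.4 at 37 °C. Sampled at intervals over 48 h and analysed by RP-HPLC with UV detection at 226/254 nm against calibration standards.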

Data set [4] can be described thus: Metabolic stability of the compound in human serum at 100 uM measured after 24 hrs by RP-HPLC analysis. Type of data set: ADME, cell-free. An outline of the steps: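 Human male AB serum at 37 °C with compound at 100 μM (from 10 mM DMSO stock), sampled over 24 h. Aliquots deproteinized with CH3CN/0.1% TFA, centrifuged, filtered and analysed by RP-HPLC (phenyl column, 226/254 nm) with calibration 1-100 μM. Pseudo-first-order t1/2 from exponential decay fit.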

Data set [5] in a line: Metabolic stability of the compound in human THP-1 cells at 100 uM measured after 24 hrs by RP-HPLC analysis. The conditions noted are these: thp-1, 24 h. Type of data set: ADME, cell-based. An outline of the steps:
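Lysate from PMA-differentiated THP-1 cells (RIPA buffer) at 37 °C with compound at 100 μM, added from 10 mM DMSO stock. Aliquots deproteinized with CH3CN/0.1% TFA, centrifuged, filtered and quantified by RP-HPLC at 226/254 nm against external standards. Pseudo-first-order t1/2 from exponential decay fit; three independent experiments.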

Usually logD stands for the decadic logarithm of the distribution of all forms, ionised or not, between an organic phase and buffer at a given pH. Read a low logD as lower lipophilicity. `CC(C)(C)OC(=O)Cn1nc(Cc2ccccc2Cl)oc1=O`: the logD at 4 h in data set [1] amounted to 3.1. Also, in data set [2], the CC50 at 72 h came to 98.9 µM.

As for `O=c1oc(Cc2ccccc2Cl)nn1Cc1nn[nH]n1`, in data set [1], the logD at 4 h was -1.09. For the same compound, the CC50 at 72 h in data set [2] was over 100 µM.

`CCOC(=O)CN(C)c1nnc(NC(=O)c2ccccc2Cl)s1`: in data set [2], the CC50 at 72 h is 96.1 µM.

With `COC(=O)c1ccc(-c2nc(Cc3cccc(C(F)(F)F)c3)no2)cc1`, in data set [2], the CC50 at 72 h is over 100 µM.

Take `COc1ccc(Cn2nc(Cc3ccccc3Cl)oc2=O)cc1`: in data set [2], the CC50 at 72 h was 64.8 µM.

For `O=C(O)Cn1nc(Cc2ccccc2Cl)oc1=O`, the logD at 4 h in data set [1] was -1.66. Besides, the Stability result in data set [3], in data set [4] and in data set [5] was “Stable” throughout. Moreover, in data set [2], the CC50 at 72 h is 94.6 µM.

With `COC(=O)c1ccc(-c2noc(Cc3cccc(C(F)(F)F)c3)n2)cc1`, the CC50 at 72 h in data set [2] was determined as 94.5 µM.

Take `CCOC(=O)CN(Cc1ccccc1)c1nnc(NC(=O)c2ccccc2Cl)s1`: the CC50 at 72 h in data set [2] came out at 91.6 µM.

For `CC(C)c1cc(Cl)cc(C(C)C)c1NC(=O)NS(=O)(=O)c1cc(C(C)(C)O)co1`, the CC50 at 72 h in data set [2] stood at 92.5 µM.

As for `COC(=O)c1ccc(-c2noc(Cc3ccccc3Cl)n2)cc1`, the CC50 at 72 h in data set [2] is over 100 µM.

As for `CCOC(=O)c1ccc(Cn2nc(Cc3ccccc3Cl)oc2=O)cc1`, in data set [2], the CC50 at 72 h was over 100 µM.

Turning to `O=C(O)c1ccc(-c2nc(Cc3cccc(C(F)(F)F)c3)no2)cc1`, the CC50 at 72 h in data set [2] is 27.3 µM.

As to `CCOC(=O)C1CCCN(c2nnc(NC(=O)c3ccccc3Cl)s2)C1` (centres undefined), the CC50 at 72 h in data set [2] stood at 79.7 µM.

Source of the values: ChEMBL document CHEMBL5335784, “Discovery of a novel 1,3,4-oxadiazol-2-one-based NLRP3 inhibitor as a pharmacological agent to mitigate cardiac and metabolic complications in an experimental model of diet-induced metaflammation” (Eur J Med Chem, 2023).
